PMC2901902 (Nature, 2010)

Experiments:
Pitx2 = assay: Endogenous Pitx2 transcript level in transfected C2C12 cells; type: cell-based, mouse; details: C2C12 cells 2 days following transfection
[1] = test system: H3K14ac at the mouse Pitx2 promoter site; assay: Re-ChIP; type: cell-based; details: transfected C2C12 cells, qualitative
[2] = test system: H3K14ac sites in the C2C12 cell nucleus; assay: Immunofluorescence co-localization with H3K14ac in C2C12 cell nucleus; type: cell-based, mouse; details: ectopically expressed EGFP-fusion DPF3b; confocal fluorescence imaging
Procedure, shortened: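 C2C12 myoblasts grown in DMEM with 10% fetal calf serum were transfected with full-length human DPF3b fused to EGFP. H3K14ac was stained with the same anti-H3K14ac antibody used for ChIP and a Texas Red-conjugated secondary. Nuclear overlap of the EGFP and Texas Red signals was imaged on an automated confocal microscope and images were overlaid.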

B1: DPF3b: full length human DPF3b cloned into pEGFP-C1 vector, transfected in C2C12 cells (protein)
chain: MATVIHNPLKALGDQFYKEAIEHCRSYNSRLCAERSVRLPFLDSQTGVAQNNCYIWMEKRHRGPGLAPGQLYTYPARCWRKKRRLHPPEDPKLRLLEIKPEVELPLKKDGFTSESTTLEALLRGEGVEKKVDAREEESIQEIQRVLENDENVEEGNEEEDLEEDIPKRKNRTRGRARGSAGGRRRHDAASQEDHDKPYVCDICGKRYKNRPGLSYHYAHTHLASEEGDEAQDQETRSPPNHRNENHRPQKGPDGTVIPNNYCDFCLGGSNMNKKSGRPEELVSCADCGRSGHPTCLQFTLNMTEAVKTYKWQCIECKSCILCGTSENDDQLLFCDDCDRGYHMYCLNPPVAEPPEGSWSCHLCWELLKEKASAFGCQA
modifications: left off: EGFP, end not stated, kept
enhancement of endogenous Pitx2 transcript (Pitx2): more than 3 fold | DPF3b/H3K14ac interaction at Pitx2 promoter [1]: interacts with H3K14ac at the Pitx2 promoter site | co-localization with H3K14ac sites in C2C12 cell nucleus [2]: co-localized with H3K14ac sites
